Experimental data: ChEMBL document CHEMBL4699647, “Targeting the Allosteric Pathway That Interconnects the Core-Functional Scaffold and the Distal Phosphorylation Sites for Specific Dephosphorylation of Bcl-2” (J Med Chem, 2020)
pEC50, pKd, pKi: −log10 of the molar value. Active and inactive are the calls of the source. The rule behind the calls is not given here.

Key:
[1] = target: T1, Apoptosis regulator Bcl-2 (Homo sapiens, UniProt P10415); assay: Inhibition of FAM-Bim peptide binding to human full-length N-terminal His6-tagged Bcl2 (2 to 206 residues) expressed in Escherichia coli S12 extract measured after 30 mins by fluorescence polarization assay
T1 sequence (P10415 whole entry, the tested form may be a part): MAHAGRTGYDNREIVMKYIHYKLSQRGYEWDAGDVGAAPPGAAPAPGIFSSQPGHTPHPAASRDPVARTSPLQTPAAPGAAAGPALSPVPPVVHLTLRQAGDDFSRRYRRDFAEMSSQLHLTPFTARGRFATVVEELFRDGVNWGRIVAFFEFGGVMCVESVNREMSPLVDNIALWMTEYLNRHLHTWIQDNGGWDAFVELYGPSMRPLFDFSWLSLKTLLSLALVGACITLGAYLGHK

[2] = Inhibition of FAM-Bim peptide binding to human full-length N-terminal His6-tagged Bcl2 R106A/R109A mutant expressed in Escherichia coli S12 extract measured after 30 mins by fluorescence polarization assay
[3] = target: T2, Bcl-2-like protein 1 (Homo sapiens, UniProt Q07817); assay: Inhibition of FAM-Bim peptide binding to Bcl-xl (unknown origin) measured after 30 mins by fluorescence polarization assay
T2 sequence (Q07817 whole entry): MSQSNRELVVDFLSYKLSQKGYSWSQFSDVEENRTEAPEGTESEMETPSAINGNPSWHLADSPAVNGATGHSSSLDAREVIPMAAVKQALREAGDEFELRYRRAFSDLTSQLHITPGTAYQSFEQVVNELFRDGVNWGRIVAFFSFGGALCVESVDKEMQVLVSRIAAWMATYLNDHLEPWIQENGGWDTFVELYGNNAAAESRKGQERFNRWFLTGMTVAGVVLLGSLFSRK

[4] = target: Induced myeloid leukemia cell differentiation protein Mcl-1 (Homo sapiens, UniProt Q07820); assay: Inhibition of FAM-Bim peptide binding to MCl1 (unknown origin) measured after 30 mins by fluorescence polarization assay
Chain of Induced myeloid leukemia cell differentiation protein Mcl-1 (Q07820 whole entry): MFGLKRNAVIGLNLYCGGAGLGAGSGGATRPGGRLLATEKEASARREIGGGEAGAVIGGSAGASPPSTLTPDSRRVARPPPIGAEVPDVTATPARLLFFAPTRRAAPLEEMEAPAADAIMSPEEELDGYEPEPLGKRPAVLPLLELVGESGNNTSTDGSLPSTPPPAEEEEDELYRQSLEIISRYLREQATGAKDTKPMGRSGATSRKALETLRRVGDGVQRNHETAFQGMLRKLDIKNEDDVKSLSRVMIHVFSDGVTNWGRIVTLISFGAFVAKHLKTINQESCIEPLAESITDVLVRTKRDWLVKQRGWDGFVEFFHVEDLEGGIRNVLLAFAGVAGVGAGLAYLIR

[5] = tested on: HL-60; assay: Induction of apoptosis in human HL-60 cells measured after 48 hrs by FITC-Annexin V/PS staining based; type: functional, cell-based; settings: HL-60, 48 h
[6] = tested on: OCI-AML-3; assay: Induction of apoptosis in human OCI-AML-3 cells measured after 48 hrs by FITC-Annexin V/PS staining based; type: functional, cell-based; settings: OCI-AML-3, 48 h
[7] = tested on: KG-1; assay: Induction of apoptosis in human KG-1 cells measured after 48 hrs by FITC-Annexin V/PS staining based; type: functional, cell-based; settings: KG-1, 48 h
[8] = tested on: MCF7; assay: Induction of apoptosis in human MCF7 cells measured after 48 hrs by FITC-Annexin V/PS staining based; type: functional, cell-based; settings: MCF7, 48 h
[9] = target: T1, Apoptosis regulator Bcl-2; assay: Induction of BCl-2 dephosphorylation in human OCI-AML-3 cells at 5 to 10 uM measured after 24 hrs by coimmunoprecipitation method; type: cell-based; settings: dose microM 5-10, time 24.0 hrs
How it was run: (§1)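 Cells treated for 24 h, then lysed in 1% CHAPS buffer. 500 μg total protein precleared with protein A-Sepharose, incubated overnight with 5 μg specific antibody, captured on protein A-Sepharose or G-agarose, then immunoblotted. Bax/Bcl-2 complex, pBcl-2 (Ser70) and total Bcl-2 read out; n = 3 independent samples.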

[10] = target: T1, Apoptosis regulator Bcl-2; assay: Induction of BCl-2 dephosphorylation in human OCI-AML-3 cells assessed as increase in Bax expression at 5 to 10 uM measured after 24 hrs by coimmunoprecipitation method; type: cell-based; settings: dose microM 5-10, time 24.0 hrs; how it was run: as §1
[11] = target: T1, Apoptosis regulator Bcl-2; assay: Induction of BCl-2 dephosphorylation in human HL-60 cells at 5 to 10 uM measured after 24 hrs by coimmunoprecipitation method; type: cell-based; settings: dose microM 5-10, time 24.0 hrs; how it was run: as §1
[12] = target: T1, Apoptosis regulator Bcl-2; assay: Induction of BCl-2 dephosphorylation in human HL-60 cells assessed as increase in Bax expression at 5 to 10 uM measured after 24 hrs by coimmunoprecipitation method; type: cell-based; settings: dose microM 5-10, time 24.0 hrs; how it was run: as §1
[13] = target: T1, Apoptosis regulator Bcl-2; assay: Induction of BCl-2 dephosphorylation in human HL-60 cells at 5 to 15 uM measured after 24 hrs by coimmunoprecipitation method; type: cell-based; settings: filed as modulator, dose microM 5-15, time 24.0 hrs; how it was run: as §1
[14] = target: T1, Apoptosis regulator Bcl-2; assay: Induction of BCl-2 dephosphorylation in human HL-60 cells assessed as increase in Bax expression at 5 to 15 uM measured after 24 hrs by coimmunoprecipitation method; type: cell-based; settings: filed as modulator, dose microM 5-15, time 24.0 hrs; how it was run: as §1
[15] = target: T2, Bcl-2-like protein 1; assay: Effect on Bcl-xl phosphorylation in human HL-60 cells at 1 to 30 uM by Western blot analysis; settings: dose microM 1-30
[16] = Resistance ratio of EC50 for induction of apoptosis in human HL-60 cells to EC50 for Induction of apoptosis in human KG-1 cells; type: functional
[17] = Resistance ratio of EC50 for induction of apoptosis in human OCI-AML-3 cells to EC50 for Induction of apoptosis in human KG-1 cells; type: functional
[18] = Resistance ratio of EC50 for induction of apoptosis in human HL-60 cells to EC50 for Induction of apoptosis in human MCF7 cells; type: functional
[19] = Resistance ratio of EC50 for induction of apoptosis in human OCI-AML-3 cells to EC50 for Induction of apoptosis in human MCF7 cells; type: functional
[20] = target: T1, Apoptosis regulator Bcl-2; assay: Effect on Bcl2 phosphorylation in human HL-60 cells by Western blot analysis
[21] = Binding affinity to human full-length N-terminal His6-tagged Bcl2 R106A/R109A mutant expressed in Escherichia coli S12 extract by isothermal titration calorimetry
[22] = Binding affinity to human full-length N-terminal His6-tagged prephosphorylated Bcl2 R106A/R109A mutant expressed in Escherichia coli S12 extract by isothermal titration calorimetry
[23] = target: T1, Apoptosis regulator Bcl-2; assay: Induction of BCl-2 dephosphorylation in human HL-60 cells at 1 to 5 uM measured after 24 hrs by coimmunoprecipitation method; type: cell-based; settings: dose microM 1-5, time 24.0 hrs; how it was run: as §1
[24] = target: T1, Apoptosis regulator Bcl-2; assay: Induction of BCl-2 dephosphorylation in human HL-60 cells assessed as increase in Bax expression at 1 to 5 uM measured after 24 hrs by coimmunoprecipitation method; type: cell-based; settings: dose microM 1-5, time 24.0 hrs; how it was run: as §1
[25] = target: T1, Apoptosis regulator Bcl-2; assay: Induction of BCl-2 dephosphorylation in human OCI-AML-3 cells at 1 to 5 uM measured after 24 hrs by coimmunoprecipitation method; type: cell-based; settings: dose microM 1-5, time 24.0 hrs; how it was run: as §1
[26] = target: T1, Apoptosis regulator Bcl-2; assay: Induction of BCl-2 dephosphorylation in human OCI-AML-3 cells assessed as increase in Bax expression at 1 to 5 uM measured after 24 hrs by coimmunoprecipitation method; type: cell-based; settings: dose microM 1-5, time 24.0 hrs; how it was run: as §1
[27] = target: T1, Apoptosis regulator Bcl-2; assay: Binding affinity to human full-length N-terminal His6-tagged Bcl2 (2 to 206 residues) expressed in Escherichia coli S12 extract after 30 mins using FAM-labelled compound by fluorescence polarization assay
[28] = target: T1, Apoptosis regulator Bcl-2; assay: Binding affinity to human full-length N-terminal His6-tagged prephosphorylated Bcl2 (2 to 206 residues) expressed in Escherichia coli S12 extract after 30 mins using FAM-labelled compound by fluorescence polarization assay
[29] = Binding affinity to human full-length N-terminal His6-tagged Bcl2 R106A/R109A mutant expressed in Escherichia coli S12 extract after 30 mins using FAM-labelled compound by fluorescence polarization assay
[30] = Binding affinity to human full-length N-terminal His6-tagged prephosphorylated Bcl2 R106A/R109A mutant expressed in Escherichia coli S12 extract after 30 mins using FAM-labelled compound by fluorescence polarization assay

SMILES	pKi [1]	pKi [3]	pKi [4]	pEC50 [5]	pEC50 [6]	pEC50 [7]	pEC50 [8]	pKi [2]	further results
N#CC1=C(NCCC(=O)NCc2ccccc2)c2ccc(Sc3ccc(Br)cc3)c3cccc(c23)C1=O	5.98	5.95	6.25	4.66	4.65	4.77	4.73	5.73	Activity [9]: inactive; Activity [10]: inactive; Activity [11]: inactive; Activity [12]: inactive
N#CC1=C(NCCC(=O)O)c2ccc(Sc3ccc(Br)cc3)c3cccc(c23)C1=O	5.90	–	–	–	–	–	–	5.84	–
N#CC1=C(C#N)c2ccc(Sc3ccc(Br)cc3)c3cccc(c23)C1=O	6.07	6.12	6.31	–	–	–	–	5.78	–
N#CC1=C(NCCC(=O)NCc2cccc(C(=O)O)c2)c2ccc(Sc3ccc(Br)cc3)c3cccc(c23)C1=O	5.99	–	–	–	–	–	–	5.78	–
N#CC1=C(NCCC(=O)NCc2ccccc2C(=O)O)c2ccc(Sc3ccc(Br)cc3)c3cccc(c23)C1=O	5.87	–	–	–	–	–	–	5.76	–
CC1(C)CCC(c2ccc(Cl)cc2)=C(CN2CCN(c3ccc(C(=O)NS(=O)(=O)c4ccc(N[C@H](CCN5CCOCC5)CSc5ccccc5)c(S(=O)(=O)C(F)(F)F)c4)cc3)CC2)C1 [NAVITOCLAX]	–	–	–	–	–	–	–	–	pKd [21]: 7.56; pKd [22]: 7.51
CC1(C)CCC(CN2CCN(c3ccc(C(=O)NS(=O)(=O)c4ccc(NCC5CCOCC5)c([N+](=O)[O-])c4)c(Oc4cnc5[nH]ccc5c4)c3)CC2)=C(c2ccc(Cl)cc2)C1 [VENETOCLAX]	–	–	–	5.09	5.17	6.07	5.87	–	pKd [21]: 8.35; pKd [22]: 8.26; Activity [23]: inactive; Activity [24]: inactive; Activity [25]: inactive; Activity [26]: inactive
CN(C)c1ccc(CNC(=O)CCNC2=C(C#N)C(=O)c3cccc4c(Sc5ccc(Br)cc5)ccc2c34)cc1	5.36	–	–	–	–	–	–	6.08	–
CC[C@H](C)[C@H](NC(=O)[C@H](CCCNC(=N)N)NC(=O)[C@H](CCCNC(=N)N)NC(=O)[C@H](CC(C)C)NC(=O)[C@H](CS)NC(=O)[C@H](CCC(=O)O)NC(=O)[C@H](CO)NC(=O)[C@H](CC(C)C)NC(=O)[C@H](CCCCN)NC(=O)[C@H](CCCCN)NC(=O)[C@@H](NC(=O)[C@H](CO)NC(=O)[C@H](C)NC(=O)[C@H](CC(=O)O)NC(=O)[C@H](CCC(N)=O)NC(=O)[C@@H]1CCCN1C(=O)[C@@H]1CCCN1C(=O)[C@@H](N)CCC(N)=O)[C@@H](C)O)C(=O)NCC(=O)N[C@@H](CC(=O)O)C(=O)N[C@@H](CCC(=O)O)C(=O)N[C@@H](CC(C)C)C(=O)N[C@@H](CC(=O)O)C(=O)N[C@@H](CO)C(=O)N[C@@H](CC(N)=O)C(=O)N[C@@H](CCSC)C(=O)N[C@@H](CCC(=O)O)C(=O)N[C@@H](CC(C)C)C(=O)N[C@@H](CCC(N)=O)C(=O)N[C@@H](CCCNC(=N)N)C(=O)N[C@@H](CCSC)C(=O)N[C@H](C(=O)N[C@@H](C)C(=O)N[C@@H](CC(=O)O)C(=O)N[C@H](C(=O)N[C@@H](CC(=O)O)C(=O)O)C(C)C)[C@@H](C)CC	–	–	–	–	–	–	–	–	pKd [27]: 7.71; pKd [28]: 8.68; pKd [29]: 7.81; pKd [30]: 7.79

More lines, main results first:

pKi [1]	pKi [3]	pKi [4]	pEC50 [5]	pEC50 [6]	pEC50 [7]	pEC50 [8]	SMILES	pKi [2]	further results
6.80	6.09	6.49	5.42	5.40	5.31	5.26	N#CC1=C(NCCC(=O)NCc2ccc(C(=O)O)cc2)c2ccc(Sc3ccc(Br)cc3)c3cccc(c23)C1=O	5.78	Activity [13]: Active; Activity ([9]; filed as modulator): Active; Activity [14]: Active; Activity ([10]; filed as modulator): Active; Activity [15]: inactive
6.68	6.26	6.46	4.77	4.81	5.57	5.51	CCCCNC1=C(C#N)C(=O)c2cccc3c(Sc4ccc(Br)cc4)ccc1c23	6.82	Ratio EC50 [16]: 5; Ratio EC50 [17]: 5; Ratio EC50 [18]: 5; Ratio EC50 [19]: 5; Activity [9]: inactive; Activity [10]: inactive; Activity [11]: inactive; Activity [12]: inactive; Activity [20]: inactive
6.11	–	–	–	–	–	–	N#CC1=C(NCc2ccc(C(=O)O)cc2)c2ccc(Sc3ccc(Br)cc3)c3cccc(c23)C1=O	6.03	–
6.09	–	–	–	–	–	–	N#CC1=C(NCCC(=O)NCCOCCO)c2ccc(Sc3ccc(Br)cc3)c3cccc(c23)C1=O	6.11	–
